# Assay results as given in ChEMBL document CHEMBL1124934, “Synthesis and structure-activity relationships of dynorphin A-(1-8) amide analogues” (J Med Chem, 1990).
# Square brackets hold non-standard residues; d marks the D form. Peptide text beside a SMILES is read from it. NMeY = CN[C@@H](Cc1ccc(O)cc1)C(=O)O; NMeF = CN[C@@H](Cc1ccccc1)C(=O)O; Sar = CNCC(=O)O
# Key:
# [1] = target: Delta-type opioid receptor (Mus musculus, UniProt P32300); experiment: Evaluated for inhibitory activity against Opioid receptor delta 1 of mouse vas deferens (MVD).; format: tissue-based
# Chain of Delta-type opioid receptor (P32300 whole entry): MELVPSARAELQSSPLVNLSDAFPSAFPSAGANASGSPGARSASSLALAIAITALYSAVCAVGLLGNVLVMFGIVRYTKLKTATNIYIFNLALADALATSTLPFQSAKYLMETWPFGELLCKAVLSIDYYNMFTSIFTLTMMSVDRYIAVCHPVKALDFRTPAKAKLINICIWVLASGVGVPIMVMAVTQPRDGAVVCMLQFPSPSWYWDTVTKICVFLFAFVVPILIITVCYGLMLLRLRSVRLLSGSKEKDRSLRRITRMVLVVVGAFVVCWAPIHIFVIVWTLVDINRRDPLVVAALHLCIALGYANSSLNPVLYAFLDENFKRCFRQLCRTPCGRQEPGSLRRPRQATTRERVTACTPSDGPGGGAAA
# [2] = target: T1, Mu-type opioid receptor (Cavia porcellus, UniProt P97266); experiment: Evaluated for inhibitory activity against Opioid receptor mu 1 of guinea pig ileum (GPI); format: tissue-based
# T1 sequence (P97266 whole entry): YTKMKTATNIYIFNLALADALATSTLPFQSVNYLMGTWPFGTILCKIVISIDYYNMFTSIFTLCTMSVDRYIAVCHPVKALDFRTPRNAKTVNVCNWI
# [3] = target: T1, Mu-type opioid receptor; experiment: Binding affinities against Opioid receptor mu 1 of guinea pig brain membrane using [3H]DAGO as the radioligand using competition binding assays.
# Procedure, shortened: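 μ-site competition binding on crude P2 membranes from male Hartley guinea pig brain (1 g original wet weight/20 mL, 50 mM Tris-HCl pH 7.6) with 5 nM [3H]DAGO and varied competitor, 60 min at 25 °C. GF/B filtration (1% polyethylenimine presoaked), six ice-cold buffer rinses, scintillation counting. Nonspecific binding with 10 μM levallorphan. Mean of five or six determinations ± SEM.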
# [4] = system: Mus musculus; experiment: Evaluated for analgesic effect using mouse tail-pinch test after intravenous administration; format: functional
# Procedure, shortened: (§1)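 Mice, intravenous dosing, tail-pinch analgesia test. Four doses per compound, each dose tested on at least eight animals, giving ED50 in mg/kg.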
# [5] = system: Mus musculus; experiment: Evaluated for analgesic effect using mouse tail-pinch test after intravenous administration; 0.35-1.71; format: functional; procedure, shortened: as §1
# [6] = system: Mus musculus; experiment: Evaluated for analgesic effect using mouse tail-pinch test after intravenous administration; 0.11-0.52; format: functional; procedure, shortened: as §1
smiles,measurement,setting,value
CN[C@@H](Cc1ccc(O)cc1)C(=O)NCC(=O)NCC(=O)N[C@@H](Cc1ccccc1)C(=O)N(C)[C@@H](CC(C)C)C(=O)N[C@@H](CCCNC(=N)N)C(=O)N[C@@H](CCCNC(=N)N)C(=O)N[C@H](CC(C)C)C(N)=O,IC50,[1],25.3 nM
same,IC50,[2],11.9 nM
CN[C@@H](Cc1ccc(O)cc1)C(=O)NCC(=O)N[C@H](C)C(=O)N[C@@H](Cc1ccccc1)C(=O)N[C@@H](CC(C)C)C(=O)N[C@@H](CCCN=C(N)N)C(=O)N[C@@H](CCCN=C(N)N)C(=O)N[C@@H](CC(C)C)C(N)=O,IC50,[1],210 nM
same,IC50,[2],12.7 nM
CN[C@@H](Cc1ccc(O)cc1)C(=O)NCC(=O)NCC(=O)N[C@@H](Cc1ccccc1)C(=O)N[C@@H](CC(C)C)C(=O)N[C@@H](CCCNC(=N)N)C(=O)N(C)[C@@H](CCCNC(=N)N)C(=O)N[C@H](CC(C)C)C(N)=O,IC50,[1],4.8 nM
same,Ki,[3],3.34 nM
same,IC50,[2],0.5 nM
CCNC(=O)[C@@H](CC(C)C)NC(=O)[C@H](CCCNC(=N)N)NC(=O)[C@H](CCCNC(=N)N)NC(=O)[C@H](CC(C)C)NC(=O)[C@H](Cc1ccccc1)NC(=O)CNC(=O)CNC(=O)[C@H](Cc1ccc(O)cc1)NC,IC50,[1],4.6 nM
same,IC50,[2],0.7 nM
CN[C@@H](Cc1ccc(O)cc1)C(=O)NCC(=O)NCC(=O)N[C@H](Cc1ccccc1)C(=O)N[C@H](CC(C)C)C(=O)N[C@@H](CCCNC(=N)N)C(=O)N[C@@H](CCCNC(=N)N)C(=O)N[C@@H](CC(C)C)C(N)=O,IC50,[1],> 1740 nM
same,ED50,[4],> 6 mg/kg
same,IC50,[2],82 nM
CN[C@@H](Cc1ccc(O)cc1)C(=O)NCC(=O)NCC(=O)N[C@@H](Cc1ccccc1)C(=O)N[C@H](C)C(=O)N[C@@H](CCCNC(=N)N)C(=O)N[C@@H](CCCNC(=N)N)C(=O)N[C@H](CC(C)C)C(N)=O,IC50,[1],9800 nM
same,IC50,[2],6000 nM
CN[C@@H](Cc1ccc(O)cc1)C(=O)NCC(=O)NCC(=O)N[C@H](Cc1ccccc1)C(=O)N[C@H](C)C(=O)N[C@@H](CCCN=C(N)N)C(=O)N[C@@H](CCCN=C(N)N)C(=O)N[C@@H](CC(C)C)C(N)=O,ED50,[4],> 20 mg/kg
CN[C@@H](Cc1ccc(O)cc1)C(=O)NCC(=O)NNC(=O)N[C@@H](Cc1ccccc1)C(=O)N[C@@H](CC(C)C)C(=O)N[C@@H](CCCNC(=N)N)C(=O)N[C@@H](CCCNC(=N)N)C(=O)N[C@H](CC(C)C)C(N)=O,IC50,[1],62.4 nM
same,IC50,[2],18.6 nM
CN[C@@H](Cc1ccc(O)cc1)C(=O)NCC(=O)NCC(=O)N[C@@H](Cc1ccccc1)C(=O)N[C@@H](CC(C)C)C(=O)N[C@@H](CCCN=C(N)N)C(=O)N[C@@H](CCCN=C(N)N)C(=O)N[C@@H](CC(C)C)C(N)=O,IC50,[2],> 3000 nM
CN[C@@H](Cc1ccc(O)cc1)C(=O)NCC(=O)NCC(=O)N[C@@H](Cc1ccccc1)C(=O)N[C@@H](CC(C)C)C(=O)N[C@@H](CCCCN=C(N)N)C(=O)N[C@@H](CCCN=C(N)N)C(=O)N[C@H](CC(C)C)C(N)=O [listing 1 of 2 here],IC50,[1],12 nM
same,IC50,[2],2.6 nM
CN[C@@H](Cc1ccc(O)cc1)C(=O)NCC(=O)NCC(=O)N[C@@H](Cc1ccccc1)C(=O)N[C@@H](CC(C)C)C(=O)N[C@@H](CCCCN=C(N)N)C(=O)N[C@@H](CCCN=C(N)N)C(=O)N[C@H](CC(C)C)C(N)=O [listing 2 of 2 here],ED50,[4],> 8 mg/kg
CCNC(=O)[C@@H](CC(C)C)NC(=O)[C@H](CCCNC(=N)N)N(C)C(=O)[C@H](CCCNC(=N)N)NC(=O)[C@H](CC(C)C)NC(=O)[C@H](Cc1ccccc1)NC(=O)CNC(=O)CNC(=O)[C@H](Cc1ccc(O)cc1)NC,IC50,[1],7.4 nM
same,Ki,[3],4.51 nM
same,IC50,[2],0.3 nM
CCCCCCNC(=O)[C@@H](CC(C)C)NC(=O)[C@H](CCCNC(=N)N)NC(=O)[C@H](CCCNC(=N)N)NC(=O)[C@H](CC(C)C)NC(=O)[C@H](Cc1ccccc1)NC(=O)CNC(=O)CNC(=O)[C@H](Cc1ccc(O)cc1)NC,IC50,[1],22.3 nM
same,IC50,[2],6.6 nM
CCCCCCNC(=O)[C@H](CC(C)C)NC(=O)[C@H](CCCN=C(N)N)NC(=O)[C@H](CCCN=C(N)N)NC(=O)[C@H](CC(C)C)NC(=O)[C@@H](Cc1ccccc1)NC(=O)CNC(=O)CNC(=O)[C@H](Cc1ccc(O)cc1)NC,ED50,[4],> 7 mg/kg
CCNC(=O)[C@@H](CC(C)C)NC(=O)[C@H](CCCN=C(N)N)N(C)C(=O)[C@H](CCCN=C(N)N)NC(=O)[C@H](CC(C)C)NC(=O)[C@H](Cc1ccc([N+](=O)[O-])cc1)NC(=O)CNC(=O)CNC(=O)[C@H](Cc1ccc(O)cc1)NC [listing 1 of 2 here],IC50,[1],3.7 nM
same,Ki,[3],1.74 nM
same,IC50,[2],0.5 nM
CCNC(=O)[C@@H](CC(C)C)NC(=O)[C@H](CCCN=C(N)N)N(C)C(=O)[C@H](CCCN=C(N)N)NC(=O)[C@H](CC(C)C)NC(=O)[C@H](Cc1ccc([N+](=O)[O-])cc1)NC(=O)CNC(=O)CNC(=O)[C@H](Cc1ccc(O)cc1)NC [listing 2 of 2 here],ED50,[5],0.77 mg/kg
CN[C@@H](Cc1ccc(O)cc1)C(=O)NCC(=O)NCC(=O)N[C@@H](Cc1ccccc1)C(=O)N[C@@H](CC(C)C)C(=O)N(C)[C@@H](CCCN=C(N)N)C(=O)N[C@@H](CCCN=C(N)N)C(=O)N[C@H](CC(C)C)C(N)=O,IC50,[1],114 nM
same,IC50,[2],20.6 nM
CC[C@H](C)[C@H](NC(=O)[C@H](CCCNC(=N)N)NC(=O)[C@H](CCCNC(=N)N)NC(=O)[C@H](CC(C)C)NC(=O)[C@H](Cc1ccccc1)NC(=O)CNC(=O)CNC(=O)[C@@H](N)Cc1ccc(O)cc1)C(N)=O,IC50,[1],3 nM
same,Ki,[3],7.16 nM
same,IC50,[2],0.2 nM
CCNC(=O)[C@@H](CC(C)C)NC(=O)[C@H](CCCN=C(N)N)N(C)C(=O)[C@H](CCCN=C(N)N)NC(=O)[C@@H]1CSSC[C@@H](NC(=O)[C@@H](N)Cc2ccc(O)cc2)C(=O)NCC(=O)N[C@@H](Cc2ccccc2)C(=O)N1 [listing 1 of 2 here],IC50,[1],0.13 nM
same,Ki,[3],0.85 nM
same,IC50,[2],0.007 nM
CCNC(=O)[C@@H](CC(C)C)NC(=O)[C@H](CCCN=C(N)N)N(C)C(=O)[C@H](CCCN=C(N)N)NC(=O)[C@@H]1CSSC[C@@H](NC(=O)[C@@H](N)Cc2ccc(O)cc2)C(=O)NCC(=O)N[C@@H](Cc2ccccc2)C(=O)N1 [listing 2 of 2 here],ED50,[6],0.22 mg/kg
CC(C)C[C@H](NC(=O)[C@H](CCCN=C(N)N)NC(=O)[C@H](CCCN=C(N)N)NC(=O)[C@H](CC(C)C)NC(=O)[C@H](Cc1ccccc1)NC(=O)CNC(=O)CN(C)C(=O)[C@@H](N)Cc1ccc(O)cc1)C(N)=O (H-Y[Sar]GFLRRL-NH2),ED50,[4],> 10 mg/kg
CC(C)C[C@H](NC(=O)[C@H](CCCNC(=N)N)NC(=O)[C@H](CCCNC(=N)N)NC(=O)[C@H](CC(C)C)NC(=O)[C@H](Cc1ccccc1)NC(=O)CNC(=O)CN(C)C(=O)[C@@H](N)Cc1ccc(O)cc1)C(N)=O (H-Y[Sar]GFLRRL-NH2),IC50,[1],1770 nM
same,IC50,[2],897 nM
CN[C@@H](Cc1ccc(O)cc1)C(=O)N[C@@H](C)C(=O)NCC(=O)N[C@@H](Cc1ccccc1)C(=O)N[C@@H](CC(C)C)C(=O)N[C@@H](CCCN=C(N)N)C(=O)N[C@@H](CCCN=C(N)N)C(=O)N[C@@H](CC(C)C)C(N)=O (H-[NMeY]AGFLRRL-NH2),ED50,[4],> 5 mg/kg
CN[C@@H](Cc1ccc(O)cc1)C(=O)N[C@@H](C)C(=O)NCC(=O)N[C@@H](Cc1ccccc1)C(=O)N[C@@H](CC(C)C)C(=O)N[C@@H](CCCNC(=N)N)C(=O)N[C@@H](CCCNC(=N)N)C(=O)N[C@@H](CC(C)C)C(N)=O (H-[NMeY]AGFLRRL-NH2),IC50,[1],25.7 nM
same,Ki,[3],1.25 nM
same,IC50,[2],13.9 nM
CN[C@@H](Cc1ccc(O)cc1)C(=O)NCC(=O)NCC(=O)N(C)[C@@H](Cc1ccccc1)C(=O)N[C@@H](CC(C)C)C(=O)N[C@@H](CCCNC(=N)N)C(=O)N[C@@H](CCCNC(=N)N)C(=O)N[C@@H](CC(C)C)C(N)=O (H-[NMeY]GG[NMeF]LRRL-NH2),IC50,[1],121 nM
same,IC50,[2],26.7 nM
